High-throughput results (PubChem BioAssay)
Dynein transport: dynein cargo transport inhibition. 3617.4 mouse cells, GR-EGFP nuclear translocation imaging; test concentration mostly 20 µM; stimulated with dexamethasone, 1 µM; stronger effect = lower value. z-score, hits read low. 0.47% of 220,000 active;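 active = plate z-score of nuclear minus cytoplasmic receptor signal below a set negative limit, without overly bright fluorescence or cell loss, cut at about -3.5 in these data, passing the limit was not always enough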;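 also: z-score of nuclear minus cytoplasmic ring GR-EGFP intensity difference per well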
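Medium: Induction medium lacking tetracycline, stripped serum | Probe or stimulus: 1.0 µM final dexamethasone stimulus | Schedule: 48 h induction, then 1 h compound, then 30 min agonist, 37 °C | Signal: Automated 10x imaging of fixed Hoechst-stained cells | Evaluation: Per-cell GR-EGFP intensity, nucleus versus surrounding cytoplasmic ring, well-averaged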
T cruzi repl: T. cruzi replication inhibition; T. cruzi beta-gal in NIH3T3, luminescence, 90 h; inhibition, % (no concentration beside the values); 1.4% of 300,000 active;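 active = mean inhibition across valid replicates above about 55%, limit read from the data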;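 also: signal also drops with host cell toxicity which is not excluded here; 0% = plate median of DMSO wells and 100% = zero luminescence signal; higher percent means less beta-gal luminescence so fewer parasites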
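Incubation – ≥90 h infection period, 3 h prior cell attachment · System – NIH/3T3 fibroblasts plus reporter T. cruzi · Doses – compound pinned at 50 nL/well, DMSO · Read-out basis – percent inhibition of parasite-derived β-gal signal · Signal – luminescent β-galactosidase signal after 60 min lysis · Also added – 5000 T. cruzi trypomastigotes/well · Medium – Low-serum DMEM with 2% FBS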
UPR XBP1 act: adaptive UPR (XBP1) activation. CHO-XBP1 luciferase reporter, IRE1-XBP1 UPR activation, luminescence; percent of tunicamycin response, DMSO as zero. activation, % at 20 µM. 0.33% of 330,000 active;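 active = versus positive control, 20 µM dose yields 30% or more activation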;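 also: 100% = tunicamycin at 10 µg/mL and 0% = DMSO only wells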
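Test system: CHO-XBP1 luciferase reporter cells | Buffer or medium: Serum-containing F12 medium, 10% FBS | Schedule: 6 h compound exposure at 37 °C, 5% CO2 | Detection: Steady-Glo luciferase glow luminescence, 10 min after reagent addition | Read-out basis: Activation, % of tunicamycin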
CHOP inhibitor: blocks CHOP induction under ER stress; CHO-K1 CHOP-promoter luciferase, tunicamycin-induced, 15-18 h; inhibition, % at 10 µM; 3.8% of 220,000 active; AID 2732;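 active = compounds that reduced the stress-induced luciferase reporter signal by more than about 70% of percent inhibition, limit read from the data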;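 also: 0% = tunicamycin plus vehicle and 100% = wells without tunicamycin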
CHOP UPR activ: activators of apoptotic arm of unfolded protein response (CHOP); CHO-CHOP luciferase reporter, UPR activation, luminescence; percent of tunicamycin response over DMSO baseline; AID 449763; 0.34% of 330,000 active; activation, % at 10 µM;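 active = at 10 µM dose, activation of 40% or more, normalized to positive control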;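 also: 100% = tunicamycin at 10 µg/mL and 0% = DMSO alone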
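Assay system: CHO cells with stable CHOP pathway luciferase reporter; Buffer or medium: F12 plus 10% serum; Times: 16-18 h cell attachment, then 6 h compound exposure, 37 °C; Signal: luciferase luminescence; Read-out basis: percent activation relative to tunicamycin control; Control set: tunicamycin high control, DMSO low control.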
L major viab: reduces viability of Leishmania major promastigotes; resazurin fluorescence viability; inhibition, % at 10 µM; 9% of 200,000 active; in the data active = inhibition above about 50%;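 also: promastigotes grown with compound for 44 hours at 28 °C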
CHOP confirm: confirmation of CHOP induction inhibitors; shares compounds with CHOP inhibitor; CHO-CHOP promoter luciferase reporter, tunicamycin-induced, luminescence; inhibition, % at 10 µM; 45% of 2,100 active; AID 504437;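 active = mean of three repeat readings of reporter signal inhibition above a set limit, cut at about 70% in these data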;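 also: 0% = tunicamycin plus vehicle and 100% = wells lacking tunicamycin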
* = called active by the depositor; nt = no result given. The sample as a whole holds a higher share of hits than the screen did.

SMILES | Dynein transport | T cruzi repl | UPR XBP1 act | CHOP inhibitor | CHOP UPR activ | L major viab | CHOP confirm
CCN(C[C@H]1N[C@@](C)(C(=O)OC)[C@H]2C(=O)N(C)C(=O)[C@@H]12)S(=O)(=O)c1ccc(F)cc1 | nt | nt | -1 | nt | 2 | nt | nt
CC(=O)Nc1ccc(S(=O)(=O)Nc2ccccc2C(=O)N2CCCCCC2)cc1 | nt | -13 | -4 | nt | 0 | nt | nt
C/C=C/C=N/Nc1nc(-c2ccc([N+](=O)[O-])cc2)cs1 | 1 | 22 | 2 | 98* | 0 | 9 | -9
CCOC(=O)c1c(-c2ccccc2)nnn1-c1nc(OCC)nc(N2CCCCC2)n1 | -0.98 | 20 | -1 | 101* | 3 | 18 | 62
CC1CC(NC(=O)/C=C/C(=O)O)CC(C)(C)C1 (stereo unspecified) | -0.32 | 10 | 1 | 14 | -1 | nt | nt
O=C(Nc1ccccc1)Nc1nc(-c2ccc(F)cc2)cs1 | -0.36 | 17 | 3 | 106* | 2 | -7 | 8
Cc1ccc(S(=O)(=O)NCc2ccc(C(=O)N3CCN(c4ccc([N+](=O)[O-])cc4)CC3)cc2)cc1 | nt | 1 | -5 | nt | 6 | nt | nt
C=C(C(=O)Oc1c(C(C)(C)C)cccc1C(C)(C)C)c1ccccc1 | nt | nt | -1 | nt | -2 | nt | nt
COc1ccc(-c2cc3cc(OC)c(OC)cc3cn2)cc1OC | nt | 1 | 8 | nt | 5 | nt | nt
Cc1cc(Oc2cc(N)cc([N+](=O)[O-])c2)ccc1Cl | 0.064 | 14 | -2 | 102* | -1 | -8 | 4
COc1ccc(/C=N/NC(=O)CNS(=O)(=O)c2ccccc2)cc1 | nt | nt | -2 | nt | -2 | nt | nt
CC(=O)Oc1oc(-c2ccccc2)nc1/C=N/c1ccccn1 | -0.36 | -14 | 2 | 101* | 9 | -1 | -42
CCOC(=O)/C=c1\s/c(=C\c2ccc(-c3ccccc3)cc2)c(=O)n1CC(=O)NCc1ccc2c(c1)OCO2 | -1 | 3 | 1 | -8 | 2 | 47 | nt
CCCOc1c(Cl)cc(/C=N/O)cc1OCC | 0.7 | 14 | 0 | 102* | -1 | 6 | -21
O=C(Nc1ccc([N+](=O)[O-])cc1)Nc1nc(-c2ccc(Cl)s2)cs1 | 0.38 | 46 | nt | 107* | nt | 82* | 83*
CN1/C(=C/C(=O)c2nc(S(C)(=O)=O)ncc2Cl)C(C)(C)c2ccccc21 | 6.7 | 40 | -10 | nt | -1 | 83* | 117*
CCc1ccccc1NC(=O)C1CCN(S(=O)(=O)c2ccc3c(c2)N(C(C)=O)CCO3)CC1 | nt | -3 | -4 | nt | 1 | nt | nt
COc1ccccc1-c1cc(C(F)(F)F)nc(S(=O)(=O)CCCC(=O)Nc2cc(C)on2)n1 | 0.23 | 6 | -7 | 108* | 20 | 2 | 125*
CCCCOc1ccc(S(=O)(=O)NNC(=O)C2Cc3c(ccc4ccccc34)O2)cc1 (stereo unspecified) | -0.23 | -3 | -1 | 98* | -1 | 45 | 59
Cc1ccc(CN(C)C(=O)c2ccccc2NC(=O)c2ccccc2)o1 | nt | nt | -2 | nt | 0 | nt | nt
CCCN(CC(=O)Nc1ccccc1OC)C(=O)CSC(=S)N1CCCC1 | nt | nt | -3 | nt | -2 | nt | nt
O=C1/C(=C/c2ccccc2)Nc2ccccc21 | 1.1 | -32 | 5 | -192 | 1 | 2 | nt
CCCCNc1c(-c2ccc(OC)c(SC3CCCCC3)c2)nc2ccc(C)cn12 | nt | nt | -10 | nt | -9 | nt | nt
COc1ccc(O)c(C(=O)CC(=O)c2ccc(F)cc2)c1 | -0.41 | 0 | -4 | 103* | 3 | 53* | 68
CSc1cccc(NC(=O)C2CCCN(S(=O)(=O)c3cccs3)C2)c1 (stereo unspecified) | nt | 8 | 3 | nt | 0 | nt | nt
COc1ccc(NS(=O)(=O)c2cccc(C(=O)NCc3cccnc3)c2)cc1 | nt | 1 | 2 | nt | 0 | nt | nt
COCCCn1c(N)c(-c2nc3ccccc3n2C)c2nc3ccccc3nc21 | -0.79 | 20 | 1 | -5 | 5 | 37 | nt
CC(NC(=O)COc1ccccc1)C(c1ccccc1)N1CCN(C)CC1 (stereo unspecified) | 1.1 | -2 | -4 | 98* | 0 | -8 | 21
